Data published in ChEMBL document CHEMBL1150611, “Gaboroquinones A and B and 4'-O-demethylknipholone-4'-O-beta-D-glucopyranoside, phenylanthraquinones from the roots of Bulbine frutescens” (J Nat Prod, 2002).
Converted amounts (≈) assume the structure as drawn.

Assays:
[1] = test system: Trypanosoma cruzi; assay: Trypanocidal activity against trypomastigotes of Trypanosoma cruzi Tulahuen C2C4 infected in rat L6 cells after 4 days; type: functional, organism-based; conditions: L6, 96 h
[2] = test system: Trypanosoma brucei rhodesiense; assay: Trypanocidal activity against Trypanosoma brucei rhodesiense STIB 900 after 72 hrs; type: functional, organism-based
[3] = test system: L6; assay: Cytotoxicity against rat L6 cells after 4 days; type: cell-based; conditions: L6, 96 h
How it was run: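 Mammalian-cell cytotoxicity was tested up to a highest concentration of 90 µg mL-1.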

[4] = test system: Plasmodium falciparum; assay: Antiplasmodial activity against chloroquine and pyrimethamine-resistant Plasmodium falciparum K1 infected human erythrocytes after 48 hrs by [3H]hypoxanthine uptake; type: functional, organism-based
How it was run: (§1)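 Top test concentration was 5.0 µg mL-1.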

[5] = test system: Plasmodium falciparum; assay: Antiplasmodial activity against multi drug-sensitive Plasmodium falciparum NF54 infected human erythrocytes after 48 hrs by [3H]hypoxanthine uptake; type: functional, organism-based; how it was run: as §1

Compound | IC50 [1] [µg/mL] | IC50 [2] [µg/mL] | MIC [3] [µg/mL] | IC50 [4] [µg/mL] | IC50 [5] [µg/mL]
COc1cc(O)c(-c2c(C)cc(O)c3c2C(=O)c2cccc(O)c2C3=O)c(O)c1C(C)=O [KNIPHOLONE] | 7.6 (≈ 17.5 µM) | 9.3 (≈ 21.4 µM) | 33 (≈ 76 µM) | 0.67 (≈ 1.54 µM) | 0.91 (≈ 2.09 µM)
COc1cc(O)c(-c2c(CO)cc(O)c3c2C(=O)c2cccc(O)c2C3=O)c(O)c1C(C)=O [GABOROQUINONE B] | > 90 | 45.5 (≈ 101 µM) | > 90 | > 5 | > 5
COc1c(C(C)=O)c(O)cc(O)c1-c1c(CO)cc(O)c2c1C(=O)c1cccc(O)c1C2=O [GABOROQUINONE A] | 33.1 (≈ 73.5 µM) | 5.1 (≈ 11.3 µM) | > 90 | 4.8 (≈ 10.7 µM) | 4.2 (≈ 9.33 µM)
CC(=O)c1c(O[C@@H]2O[C@H](CO)[C@@H](O)[C@H](O)[C@H]2O)cc(O)c(-c2c(C)cc(O)c3c2C(=O)c2cccc(O)c2C3=O)c1O [BULBINELONESIDE D] | 6.8 (≈ 11.7 µM) | 0.7 (≈ 1.2 µM) | 90 (≈ 155 µM) | 0.41 (≈ 0.704 µM) | 0.43 (≈ 0.738 µM)
